Consider 17 compounds from ChEMBL document CHEMBL5131398, “Novel nucleocapsid protein-targeting phenanthridine inhibitors of SARS-CoV-2” (Eur J Med Chem, 2022).

The first experiment has as its system Severe acute respiratory syndrome coronavirus 2. The experiment in a line: Binding affinity to N-terminal 6-histidine tagged Severe acute respiratory syndrome coronavirus 2 nucleocapsid protein overexpressed in Escherichia coli BL21 (DE3) assessed as response unit by SPR assay. The method in brief:
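Single-concentration binding screen: compounds at 200 μM over a surface carrying >10000 RU NPro. 120 s contact, 180 s dissociation, running buffer with 5% DMSO, solvent correction applied. Running buffer served as negative control.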
On the technique in general: Surface plasmon resonance follows binding to a sensor surface in real time, without labels.
In the case of `CCC(=O)Nc1cccc2c1N(CC)Cc1cc(OC)c(OC)cc1-2`, the Activity stood at 10.6 RU.

With `CCN1Cc2cc(OC)c(OC)cc2-c2cccc(NC(=O)C(C)C)c21`, the Activity was found to be 11.8 RU. Same read-out and setting: the same measure for `CCN1Cc2cc(OC)c(OC)cc2-c2cccc(NC(C)=O)c21`: 14.3 RU; for `CCn1c(=O)c2cc(OC)c(OC)cc2c2cccc(NC(=O)CCC(=O)OC)c21`: 13.1 RU. Consider `CCc1cccc2c1N(C)Cc1cc(OCc3cc(C)nn3C)c(OCc3cc(C)nn3C)cc1-2`, for which the Activity is 211 RU. For the compound `CCn1c(=O)c2cc(OC)c(OC)cc2c2cccc(N)c21`, the Activity is 23.1 RU. Turning to `COc1cc2cnc3c(C)cccc3c2cc1OC`, the Activity turned out to be 29.4 RU. Regarding `CCN1Cc2cc(OC)c(OC)cc2-c2cccc(NC(=O)C(F)(F)F)c21`, the Activity was determined as 101 RU. Still for that read-out and setting: the same measure for `Cc1cccc2c1N(C)Cc1cc(O)ccc1-2`: 35 RU. Still for that read-out and setting: the same measure for `COc1cc2c(cc1OC)-c1cccc(C)c1N(C(=O)C(F)(F)F)C2`: 57.5 RU. The same measure, in the same setting: the value for `CCN1Cc2cc(OC)c(OC)cc2-c2cccc(N)c21` was 145 RU; that for `COc1ccc2c(c1)CN(C)c1c(C)cccc1-2` was 34.9 RU. On to `CCc1cccc2c1ncc1ccc(OC)cc12`, for which the Activity worked out at 30.7 RU.

Take `CCN1Cc2cc(OC)c(OC)cc2-c2cccc(NCC(F)(F)F)c21`: the Activity is 125 RU. For `CCc1cccc2c1N(C(=O)CBr)Cc1ccc(OC)cc1-2`, the Activity amounted to 22 RU. The same measure, in the same setting: the value for `CCn1c(=O)c2cc(OC)c(OC)cc2c2cccc(NC(C)=O)c21` was 17.7 RU; that for `CCn1c(=O)c2cc(OC)c(OC)cc2c2cccc(C(=O)O)c21` was 33.5 RU.

System in another experiment: not listed separately
The experiment in a line: Binding affinity to N-terminal 6-histidine tagged Severe acute respiratory syndrome coronavirus 2 nucleocapsid protein overexpressed in Escherichia coli BL21 (DE3) assessed as dissociation constant by SPR assay.
In the case of `CCc1cccc2c1N(C)Cc1cc(OCc3cc(C)nn3C)c(OCc3cc(C)nn3C)cc1-2`, the dissociation constant Kd came out at 10.8 µM.

For `CCN1Cc2cc(OC)c(OC)cc2-c2cccc(NCC(F)(F)F)c21`, the Kd turned out to be 10.4 µM.

Usually Kd stands for a measure of binding affinity in units of concentration.
